Reference: ChEMBL document CHEMBL3102854, “Design, synthesis and in vitro cytotoxicity evaluation of 5-(2-carboxyethenyl)isatin derivatives as anticancer agents” (Bioorg Med Chem Lett, 2014)

How the values were obtained:
K562 [1] = assay: Cytotoxicity against human K562 cells after 48 hrs by MTT assay; assay type: functional, cell-based; details: K562, 48 h
How it was run: (§1)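 Cells seeded at 5 × 10⁴ cells/mL and allowed to settle 2 h (K562) or overnight (HepG2, HT-29). Compound in DMSO added, then 48 h further culture. Viability read by MTT with a microplate reader, normalized to DMSO-treated controls set as 100%. IC₅₀ obtained by nonlinear regression; each compound measured three times.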

HepG2 = assay: Cytotoxicity against human HepG2 cells after 48 hrs by MTT assay; assay type: functional, cell-based; details: HepG2, 48 h; how it was run: as §1
HT-29 = assay: Cytotoxicity against human HT-29 cells after 48 hrs by MTT assay; assay type: functional, cell-based; details: HT-29, 48 h; how it was run: as §1
K562 [2] = assay: Induction of apoptosis in human K562 cells at 30 nM after 12 hrs using annexin V-FITC and propidium iodide staining by flow cytometric analysis relative to control; assay type: functional
How it was run: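 K562 cells cultured without or with 30 nM compound for 12 h. 1 × 10⁶ cells resuspended in binding buffer containing annexin V-FITC and propidium iodide and incubated 15 min. Further binding buffer added, then cells analysed by flow cytometry for phosphatidylserine exposure.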

Row | SMILES | IC50 (K562 [1]) | IC50 (HepG2) | IC50 (HT-29) | Activity (K562 [2])
1 | O=C1Nc2ccc(Br)cc2C1=O | > 10000 nM | > 10000 nM | > 10000 nM | –
2 | Cc1ccc2c(c1)C(=O)C(=O)N2 | > 10000 nM | > 10000 nM | > 10000 nM | –
3 | CCCCc1ccc2c(c1)C(=O)C(=O)N2 | > 10000 nM | > 10000 nM | > 10000 nM | –
4 | COC(=O)/C=C/c1ccc2c(c1)C(=O)C(=O)N2 | 220 nM | 370 nM | 270 nM | –
5 | COC(=O)/C=C/c1ccc2c(c1)C(=O)C(=O)N2C | 340 nM | 530 nM | 300 nM | –
6 | CCN1C(=O)C(=O)c2cc(/C=C/C(=O)OC)ccc21 | 170 nM | 400 nM | 210 nM | –
7 | COC(=O)/C=C/c1ccc2c(c1)C(=O)C(=O)N2Cc1ccccc1 | 40 nM | 40 nM | 70 nM | –
8 | COC(=O)/C=C/c1ccc2c(c1)C(=O)C(=O)N2Cc1ccc(F)cc1 | 30 nM | 40 nM | 60 nM | –
9 | COC(=O)/C=C/c1ccc2c(c1)C(=O)C(=O)N2Cc1ccc(C#N)cc1 | 30 nM | 50 nM | 50 nM | –
10 | COC(=O)/C=C/c1ccc2c(c1)C(=O)C(=O)N2Cc1ccc(C(F)(F)F)cc1 | 40 nM | 70 nM | 40 nM | –
11 | COC(=O)/C=C/c1ccc2c(c1)C(=O)C(=O)N2Cc1ccc(C)cc1 | 40 nM | 40 nM | 30 nM | –
12 | COC(=O)/C=C/c1ccc2c(c1)C(=O)C(=O)N2Cc1ccc(OC)cc1 | 3 nM | 30 nM | 30 nM | 37.2%
13 | COC(=O)/C=C/c1ccc2c(c1)C(=O)C(=O)N2Cc1ccc(Cl)cc1 | 30 nM | 40 nM | 60 nM | –
14 | COC(=O)/C=C/c1ccc2c(c1)C(=O)C(=O)N2Cc1ccc(Cl)c(Cl)c1 | 60 nM | 160 nM | 210 nM | –
15 | COC(=O)/C=C/c1ccc2c(c1)C(=O)C(=O)N2Cc1ccc(Br)cc1 | 6 nM | 40 nM | 30 nM | 32.2%
16 | COC(=O)/C=C/c1ccc2c(c1)C(=O)C(=O)N2Cc1cccc(Br)c1 | 30 nM | 170 nM | 240 nM | –
17 | COC(=O)/C=C/c1ccc2c(c1)C(=O)C(=O)N2Cc1ccccc1Br | 70 nM | 260 nM | 240 nM | –
18 | COC(=O)/C=C/c1ccc2c(c1)C(=O)C(=O)N2Cc1ccc2ccccc2c1 | 40 nM | 90 nM | 100 nM | –
19 | COC(=O)/C=C/c1ccc2c(c1)C(=O)C(=O)N2CCOc1ccccc1 | 60 nM | 210 nM | 200 nM | –
20 | COC(=O)/C=C/c1ccc2c(c1)C(=O)C(=O)N2Cc1cc(C)cc(C)c1 | 40 nM | 150 nM | 70 nM | –
21 | COC(=O)/C=C/c1cccc2c1C(=O)C(=O)N2Cc1ccc(OC)cc1 | 350 nM | 5490 nM | 3120 nM | –
22 | COC(=O)/C=C/c1ccc2c(c1)N(Cc1ccc(OC)cc1)C(=O)C2=O | 4860 nM | > 10000 nM | > 10000 nM | –
23 | COC(=O)/C=C/c1cccc2c1N(Cc1ccc(OC)cc1)C(=O)C2=O | 4130 nM | > 10000 nM | > 10000 nM | –
24 | CCOC(=O)/C=C/c1ccc2c(c1)C(=O)C(=O)N2Cc1ccc(OC)cc1 | 10 nM | 90 nM | 60 nM | –
25 | CCOC(=O)/C=C/c1ccc2c(c1)C(=O)C(=O)N2Cc1ccc(Br)cc1 | 30 nM | 290 nM | 50 nM | –
26 | CCCCOC(=O)/C=C/c1ccc2c(c1)C(=O)C(=O)N2Cc1ccc(OC)cc1 | 40 nM | 630 nM | 420 nM | –

Row | SMILES | IC50 (K562 [1]) | IC50 (HepG2) | IC50 (HT-29) | Activity (K562 [2])
27 | CCCCOC(=O)/C=C/c1ccc2c(c1)C(=O)C(=O)N2Cc1ccc(Br)cc1 | 150 nM | 650 nM | 600 nM | –
28 | COc1ccc(CN2C(=O)C(=O)c3cc(/C=C/C(=O)OC(C)(C)C)ccc32)cc1 | 50 nM | 620 nM | 480 nM | –
29 | CC(C)(C)OC(=O)/C=C/c1ccc2c(c1)C(=O)C(=O)N2Cc1ccc(Br)cc1 | 290 nM | 2050 nM | 730 nM | –
30 | COc1ccc(CN2C(=O)C(=O)c3cc(/C=C/C(=O)OCCO)ccc32)cc1 | 40 nM | 860 nM | 550 nM | –
31 | O=C(/C=C/c1ccc2c(c1)C(=O)C(=O)N2Cc1ccc(Br)cc1)OCCO | 50 nM | 3660 nM | 680 nM | –
32 | COc1ccc(CN2C(=O)C(=O)c3cc(/C=C/C(=O)O)ccc32)cc1 | > 10000 nM | > 10000 nM | > 10000 nM | –
33 | COc1ccc(CN2C(=O)C(=O)c3cc(/C=C/C(N)=O)ccc32)cc1 | 200 nM | 890 nM | 560 nM | –
34 | NC(=O)/C=C/c1ccc2c(c1)C(=O)C(=O)N2Cc1ccc(Br)cc1 | 300 nM | > 10000 nM | 550 nM | –
35 | COc1ccc(CN2C(=O)C(=O)c3cc(/C=C/C(=O)N4CCOCC4)ccc32)cc1 | 720 nM | 7380 nM | 4240 nM | –
36 | O=C1C(=O)N(Cc2ccc(Br)cc2)c2ccc(/C=C/C(=O)N3CCOCC3)cc21 | 1380 nM | 7790 nM | 4590 nM | –
37 | COc1ccc(CN2C(=O)C(=O)c3cc(/C=C/C(=O)N4CCCC4)ccc32)cc1 | 460 nM | 7810 nM | 5230 nM | –
38 | O=C1C(=O)N(Cc2ccc(Br)cc2)c2ccc(/C=C/C(=O)N3CCCC3)cc21 | 1710 nM | 6300 nM | 4420 nM | –
39 | COC(=O)/C=C/c1ccc2c(c1)C(O)C(=O)N2Cc1ccc(OC)cc1 (stereo not given) | 30 nM | 380 nM | 320 nM | –
40 | COC(=O)/C=C/c1ccc2c(c1)C(O)C(=O)N2Cc1ccc(Br)cc1 (stereo not given) | 260 nM | 670 nM | 660 nM | –
41 | COC(=O)/C=C/c1ccc2c(c1)/C(=N/O)C(=O)N2Cc1ccc(OC)cc1 | 2110 nM | 3560 nM | 4940 nM | –
42 | COC(=O)/C=C/c1ccc2c(c1)/C(=N/O)C(=O)N2Cc1ccc(Br)cc1 | 2920 nM | 9960 nM | 3640 nM | –
43 | COC(=O)/C=C/c1ccc2c(c1)CC(=O)N2Cc1ccc(OC)cc1 | 990 nM | 9170 nM | 3720 nM | –
44 | COC(=O)/C=C/c1ccc2c(c1)CC(=O)N2Cc1ccc(Br)cc1 | 3160 nM | > 10000 nM | > 10000 nM | –
45 | COC(=O)/C=C/c1ccc2c(c1)C1(OCCO1)C(=O)N2Cc1ccc(OC)cc1 | 4890 nM | > 10000 nM | > 10000 nM | –
46 | COC(=O)/C=C/c1ccc2c(c1)C1(OCCO1)C(=O)N2Cc1ccc(Br)cc1 | 2630 nM | 7470 nM | 5110 nM | –
47 | O=C1Nc2ccc(Cl)cc2C1=O | > 10000 nM | > 10000 nM | > 10000 nM | –
48 | O=C1Nc2ccc(F)cc2C1=O [5-FLUOROISATIN] | > 10000 nM | > 10000 nM | > 10000 nM | –
49 | COc1ccc2c(c1)C(=O)C(=O)N2 [5-METHOXYISATIN] | > 10000 nM | > 10000 nM | > 10000 nM | –
50 | CC[C@@]1(O)C(=O)OCc2c1cc1n(c2=O)Cc2cc3ccccc3nc2-1 [CAMPTOTHECIN] | 40 nM | 50 nM | 60 nM | –
51 | O=C1Nc2ccccc2C1=O [ISATIN] | > 10000 nM | > 10000 nM | > 10000 nM | –
